# Laboratory results published in ChEMBL document CHEMBL1773035, “SHAFTS: a hybrid approach for 3D molecular similarity calculation. 2. Prospective case study in the discovery of diverse p90 ribosomal S6 protein kinase 2 inhibitors to suppress cell migration” (J Med Chem, 2011).
# The source made the active and inactive calls. The rule behind the calls is not given here.
# Tests used:
# [1] = target: T1, Ribosomal protein S6 kinase alpha-3 (Homo sapiens, UniProt P51812); experiment: Inhibition of RSK2 after 60 mins
# T1 sequence (P51812 whole entry): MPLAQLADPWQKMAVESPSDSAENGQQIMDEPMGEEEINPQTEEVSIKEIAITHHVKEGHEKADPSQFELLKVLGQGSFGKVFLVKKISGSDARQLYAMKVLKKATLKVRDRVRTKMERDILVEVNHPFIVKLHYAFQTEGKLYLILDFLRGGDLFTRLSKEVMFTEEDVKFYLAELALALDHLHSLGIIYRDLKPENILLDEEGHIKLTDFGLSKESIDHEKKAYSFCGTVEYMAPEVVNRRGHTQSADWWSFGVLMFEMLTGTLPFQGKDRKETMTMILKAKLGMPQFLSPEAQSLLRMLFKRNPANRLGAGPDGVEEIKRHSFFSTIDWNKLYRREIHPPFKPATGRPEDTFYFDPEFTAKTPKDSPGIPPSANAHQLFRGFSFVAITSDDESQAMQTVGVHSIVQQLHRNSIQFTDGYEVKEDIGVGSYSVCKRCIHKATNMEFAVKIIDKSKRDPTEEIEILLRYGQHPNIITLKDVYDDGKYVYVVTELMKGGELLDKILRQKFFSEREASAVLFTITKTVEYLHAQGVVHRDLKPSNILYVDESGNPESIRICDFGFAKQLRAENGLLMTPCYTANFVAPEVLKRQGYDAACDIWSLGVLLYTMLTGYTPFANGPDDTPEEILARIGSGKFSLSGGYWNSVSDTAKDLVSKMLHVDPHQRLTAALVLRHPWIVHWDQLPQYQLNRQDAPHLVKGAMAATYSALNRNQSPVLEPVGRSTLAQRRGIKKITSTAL
# Summary of the method: (§1)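 Recombinant RSK2 (20 ng) preincubated 20 min at room temperature with compound in HEPES pH 7.4 buffer (MgCl2, EGTA, Tween 20, BGG) with 25 μM S6 peptide; started with ATP (10 μM final), 60 min at room temperature. ADP Quest fluorescence read at ex 530/em 590 nm. IC50 from curves of ≥3 independent tests, measured when inhibition at 10 μM exceeded 30%.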
# HCT-116 [2] = experiment: Antiproliferative activity against human HCT116 cells over expressing RSK2 after 48 hrs by MTT assay; format: functional, cell-based; conditions: HCT-116, 48 h
# Summary of the method: (§2)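 Formazan dissolved in DMSO, absorbance read at 570 nm. Inhibition = (1 − A570 compound/A570 control)×100. Screening concentration 100 μM (control 10 μM). IC50 from curves, ≥3 independent tests, attempted when inhibition at 100 μM exceeded 40%.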
# MDA-MB-231 [3] = experiment: Antiproliferative activity against human MDA-MB-231 cells over expressing RSK2 at 100 uM after 48 hrs by MTT assay; format: functional; conditions: MDA-MB-231, 48 h; summary of the method: as §2
# MCF7 [4] = experiment: Antiproliferative activity against human MCF7 cells over expressing RSK2 at 100 uM after 48 hrs by MTT assay; format: functional; conditions: MCF7, 48 h; summary of the method: as §2
# MCF7 [5] = experiment: Antiproliferative activity against human MCF7 cells over expressing RSK2 after 48 hrs by MTT assay; format: functional, cell-based; conditions: MCF7, 48 h; summary of the method: as §2
# HCT-116 [6] = experiment: Antiproliferative activity against human HCT116 cells over expressing RSK2 at 100 uM after 48 hrs by MTT assay; format: functional; conditions: HCT-116, 48 h; summary of the method: as §2
# MDA-MB-231 [7] = experiment: Antiproliferative activity against human MDA-MB-231 cells over expressing RSK2 after 48 hrs by MTT assay; format: functional, cell-based; conditions: MDA-MB-231, 48 h; summary of the method: as §2
# [8] = target: Mast/stem cell growth factor receptor Kit (Homo sapiens) (UniProt P10721); experiment: Inhibition of c-Kit at 10 uM by ELISA based method
# Summary of the method: (§3)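 Tyrosine kinase profiling by ELISA-based method, ATP at Km for each enzyme; percent inhibition at 10 μM, mean of at least two independent tests.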
# [9] = target: Mitogen-activated protein kinase 9 (Homo sapiens) (UniProt P45984); experiment: Inhibition of JNK2 at 10 uM
# Summary of the method: (§4)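 Serine/threonine kinase profiling by an outside contract service following manufacturer protocols, ATP at Km for each enzyme; percent inhibition at 10 μM.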
# [10] = target: Ribosomal protein S6 kinase beta-1 (Homo sapiens) (UniProt P23443); experiment: Inhibition of p70S6K at 10 uM; summary of the method: as §4
# [11] = target: Vascular endothelial growth factor receptor 2 (Homo sapiens) (UniProt P35968); experiment: Inhibition of KDR at 10 uM by ELISA based method; summary of the method: as §3
# [12] = target: Mitogen-activated protein kinase 14 (Homo sapiens) (UniProt Q16539); experiment: Inhibition of p38alpha at 10 uM; summary of the method: as §4
# Chain of Mitogen-activated protein kinase 14 (Homo sapiens) (Q16539 whole entry): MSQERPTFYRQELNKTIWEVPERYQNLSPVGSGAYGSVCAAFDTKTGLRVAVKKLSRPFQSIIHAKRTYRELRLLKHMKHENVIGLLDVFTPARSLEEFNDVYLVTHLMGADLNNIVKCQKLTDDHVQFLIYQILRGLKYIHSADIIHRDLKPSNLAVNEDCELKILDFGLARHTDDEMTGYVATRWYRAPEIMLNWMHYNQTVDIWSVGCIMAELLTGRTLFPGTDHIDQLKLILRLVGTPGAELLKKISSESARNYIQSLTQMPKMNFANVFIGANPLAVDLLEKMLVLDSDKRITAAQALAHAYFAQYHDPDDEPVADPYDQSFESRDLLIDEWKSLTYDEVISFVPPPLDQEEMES
# [13] = target: Platelet-derived growth factor receptor beta (Homo sapiens) (UniProt P09619); experiment: Inhibition of PDGFRbeta at 10 uM by ELISA based method; summary of the method: as §3
# Chain of Platelet-derived growth factor receptor beta (Homo sapiens) (P09619 whole entry): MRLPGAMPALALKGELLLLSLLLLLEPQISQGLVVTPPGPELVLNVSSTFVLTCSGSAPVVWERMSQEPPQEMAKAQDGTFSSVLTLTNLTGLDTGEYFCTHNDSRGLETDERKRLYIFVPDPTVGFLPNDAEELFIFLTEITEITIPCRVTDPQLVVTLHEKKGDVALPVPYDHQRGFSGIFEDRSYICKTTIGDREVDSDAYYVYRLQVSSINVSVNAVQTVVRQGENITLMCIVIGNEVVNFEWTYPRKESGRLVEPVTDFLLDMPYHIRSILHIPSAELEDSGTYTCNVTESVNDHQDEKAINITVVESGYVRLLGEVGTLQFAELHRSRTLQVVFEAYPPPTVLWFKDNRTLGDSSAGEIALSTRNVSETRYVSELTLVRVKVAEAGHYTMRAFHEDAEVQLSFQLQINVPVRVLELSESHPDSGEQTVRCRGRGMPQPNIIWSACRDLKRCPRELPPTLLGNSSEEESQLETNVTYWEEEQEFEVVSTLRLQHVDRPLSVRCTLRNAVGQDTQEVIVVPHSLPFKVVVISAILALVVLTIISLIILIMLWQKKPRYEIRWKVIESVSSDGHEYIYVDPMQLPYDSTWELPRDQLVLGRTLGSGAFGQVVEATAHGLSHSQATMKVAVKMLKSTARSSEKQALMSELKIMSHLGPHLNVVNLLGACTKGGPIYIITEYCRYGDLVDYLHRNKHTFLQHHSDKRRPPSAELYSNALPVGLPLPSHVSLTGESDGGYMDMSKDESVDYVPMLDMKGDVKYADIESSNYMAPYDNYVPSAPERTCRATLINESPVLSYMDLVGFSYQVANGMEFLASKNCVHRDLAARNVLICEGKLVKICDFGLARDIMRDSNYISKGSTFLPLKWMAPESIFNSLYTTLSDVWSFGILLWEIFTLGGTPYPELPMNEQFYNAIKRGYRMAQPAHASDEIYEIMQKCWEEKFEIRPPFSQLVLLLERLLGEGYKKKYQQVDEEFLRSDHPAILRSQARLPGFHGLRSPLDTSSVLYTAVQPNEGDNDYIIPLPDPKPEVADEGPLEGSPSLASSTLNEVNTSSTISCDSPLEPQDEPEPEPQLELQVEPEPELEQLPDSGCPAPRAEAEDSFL
# MDA-MB-231 [14] = experiment: Antimigratory activity against human MDA-MB-231 cells at 5 uM after 48 hrs by wound-healing assay; format: functional, cell-based
# Summary of the method: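 MDA-MB-231 grown 24 h to confluence in six-well plates, monolayer scratched with a pipet tip, washed, then kept in serum-free DMEM with compound (0.5 and 5 μM) for 48 h; migration photographed by phase-contrast microscopy at 0 and 48 h.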
# [15] = target: Vascular endothelial growth factor receptor 1 (Homo sapiens) (UniProt P17948); experiment: Inhibition of Flt1 at 10 uM by ELISA based method; summary of the method: as §3
# [16] = target: Fibroblast growth factor receptor 1 (Homo sapiens) (UniProt P11362); experiment: Inhibition of FGFR1 at 10 uM by ELISA based method; summary of the method: as §3
# [17] = target: Proto-oncogene tyrosine-protein kinase Src (Homo sapiens) (UniProt P12931); experiment: Inhibition of c-Src at 10 uM by ELISA based method; summary of the method: as §3
# [18] = target: Serine/threonine-protein kinase pim-1 (Homo sapiens) (UniProt P11309); experiment: Inhibition of PIM1 at 10 uM; summary of the method: as §4
# [19] = target: Tyrosine-protein kinase ABL1 (Homo sapiens) (UniProt P00519); experiment: Inhibition of ABL at 10 uM by ELISA based method; summary of the method: as §3
# Chain of Tyrosine-protein kinase ABL1 (Homo sapiens) (P00519 whole entry): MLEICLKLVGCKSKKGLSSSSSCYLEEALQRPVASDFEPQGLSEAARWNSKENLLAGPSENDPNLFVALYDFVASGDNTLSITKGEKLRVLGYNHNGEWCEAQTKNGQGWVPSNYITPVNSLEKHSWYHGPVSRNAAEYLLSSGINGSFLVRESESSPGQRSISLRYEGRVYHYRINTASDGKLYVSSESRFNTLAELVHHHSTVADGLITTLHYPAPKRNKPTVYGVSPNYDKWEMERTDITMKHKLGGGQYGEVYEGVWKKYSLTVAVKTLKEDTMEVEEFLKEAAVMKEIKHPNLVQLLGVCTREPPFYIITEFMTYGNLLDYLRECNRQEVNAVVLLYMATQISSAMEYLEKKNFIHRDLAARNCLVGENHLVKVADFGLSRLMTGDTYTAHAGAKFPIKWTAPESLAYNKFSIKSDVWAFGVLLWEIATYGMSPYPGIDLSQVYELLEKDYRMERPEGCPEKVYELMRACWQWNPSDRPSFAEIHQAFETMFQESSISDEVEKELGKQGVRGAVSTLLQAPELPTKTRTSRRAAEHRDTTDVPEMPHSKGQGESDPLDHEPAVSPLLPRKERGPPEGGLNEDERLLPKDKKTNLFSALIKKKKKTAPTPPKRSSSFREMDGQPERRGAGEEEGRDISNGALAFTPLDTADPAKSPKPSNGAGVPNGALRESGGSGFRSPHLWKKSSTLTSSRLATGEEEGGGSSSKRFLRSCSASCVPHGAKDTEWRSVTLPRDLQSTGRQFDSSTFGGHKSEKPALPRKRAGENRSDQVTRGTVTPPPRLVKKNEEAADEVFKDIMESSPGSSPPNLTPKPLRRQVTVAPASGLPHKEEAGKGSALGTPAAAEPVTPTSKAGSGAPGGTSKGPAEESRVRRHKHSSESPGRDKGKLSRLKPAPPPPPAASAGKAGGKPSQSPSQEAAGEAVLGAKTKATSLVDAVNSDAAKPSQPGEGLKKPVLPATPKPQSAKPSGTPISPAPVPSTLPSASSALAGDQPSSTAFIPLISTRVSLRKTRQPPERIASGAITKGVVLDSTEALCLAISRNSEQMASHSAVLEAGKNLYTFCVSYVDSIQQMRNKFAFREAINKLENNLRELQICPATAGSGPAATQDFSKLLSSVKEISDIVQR
# [20] = target: Epidermal growth factor receptor (Homo sapiens) (UniProt P00533); experiment: Inhibition of EGFR at 10 uM by ELISA based method; summary of the method: as §3
# Chain of Epidermal growth factor receptor (Homo sapiens) (P00533 whole entry): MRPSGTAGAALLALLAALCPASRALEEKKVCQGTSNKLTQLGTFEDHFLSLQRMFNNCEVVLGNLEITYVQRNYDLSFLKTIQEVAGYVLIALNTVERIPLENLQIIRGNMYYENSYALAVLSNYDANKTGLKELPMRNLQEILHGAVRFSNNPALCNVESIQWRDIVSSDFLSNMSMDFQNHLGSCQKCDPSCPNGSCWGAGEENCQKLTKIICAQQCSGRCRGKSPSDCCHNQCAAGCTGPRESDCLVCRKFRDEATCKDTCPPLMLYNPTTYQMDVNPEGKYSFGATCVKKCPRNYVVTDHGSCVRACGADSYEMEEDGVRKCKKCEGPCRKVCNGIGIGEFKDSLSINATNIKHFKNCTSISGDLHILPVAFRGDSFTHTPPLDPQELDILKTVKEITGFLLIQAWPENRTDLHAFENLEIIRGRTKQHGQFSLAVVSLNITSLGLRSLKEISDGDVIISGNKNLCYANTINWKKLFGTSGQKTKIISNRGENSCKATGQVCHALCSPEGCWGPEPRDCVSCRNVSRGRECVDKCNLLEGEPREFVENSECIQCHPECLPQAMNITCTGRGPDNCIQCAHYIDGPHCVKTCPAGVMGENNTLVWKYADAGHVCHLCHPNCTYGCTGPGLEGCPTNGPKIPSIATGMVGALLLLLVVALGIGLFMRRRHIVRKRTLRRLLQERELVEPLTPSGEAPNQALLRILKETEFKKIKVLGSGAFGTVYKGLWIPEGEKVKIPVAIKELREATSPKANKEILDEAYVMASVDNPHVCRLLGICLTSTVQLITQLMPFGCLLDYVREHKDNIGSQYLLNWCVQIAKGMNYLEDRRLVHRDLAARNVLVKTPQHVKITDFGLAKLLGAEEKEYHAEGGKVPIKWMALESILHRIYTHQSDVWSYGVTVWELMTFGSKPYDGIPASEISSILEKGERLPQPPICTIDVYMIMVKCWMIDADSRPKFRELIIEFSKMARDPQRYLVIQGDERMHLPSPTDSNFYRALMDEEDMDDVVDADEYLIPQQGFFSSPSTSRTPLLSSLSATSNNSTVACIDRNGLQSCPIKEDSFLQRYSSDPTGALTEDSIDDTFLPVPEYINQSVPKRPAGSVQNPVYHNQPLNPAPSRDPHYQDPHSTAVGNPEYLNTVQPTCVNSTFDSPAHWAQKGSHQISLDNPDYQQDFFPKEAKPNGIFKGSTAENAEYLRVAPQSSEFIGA
# [21] = target: RAC-alpha serine/threonine-protein kinase (Homo sapiens) (UniProt P31749); experiment: Inhibition of AKT1 at 10 uM; summary of the method: as §4
# [22] = target: Mitogen-activated protein kinase 3 (Homo sapiens) (UniProt P27361); experiment: Inhibition of ERK1 at 10 uM; summary of the method: as §4
# Chain of Mitogen-activated protein kinase 3 (Homo sapiens) (P27361 whole entry): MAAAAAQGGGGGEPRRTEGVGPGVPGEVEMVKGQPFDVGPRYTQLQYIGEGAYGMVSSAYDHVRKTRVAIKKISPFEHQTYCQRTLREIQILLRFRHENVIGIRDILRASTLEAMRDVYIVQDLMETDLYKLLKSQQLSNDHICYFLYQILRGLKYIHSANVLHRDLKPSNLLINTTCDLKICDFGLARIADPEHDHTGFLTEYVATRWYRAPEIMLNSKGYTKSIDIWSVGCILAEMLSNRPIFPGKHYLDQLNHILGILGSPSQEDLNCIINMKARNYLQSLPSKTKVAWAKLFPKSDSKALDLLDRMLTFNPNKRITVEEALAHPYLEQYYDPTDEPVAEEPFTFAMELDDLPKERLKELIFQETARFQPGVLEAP
# [23] = target: Ribosomal protein S6 kinase alpha-5 (Homo sapiens) (UniProt O75582); experiment: Inhibition of MSK1 at 10 uM; summary of the method: as §4
# [24] = target: Protein kinase C alpha type (Homo sapiens) (UniProt P17252); experiment: Inhibition of PKCalpha at 10 uM; summary of the method: as §4
# [25] = target: Ephrin type-A receptor 2 (Homo sapiens) (UniProt P29317); experiment: Inhibition of EPHA2 at 10 uM by ELISA based method; summary of the method: as §3
# [26] = target: Platelet-derived growth factor receptor alpha (Homo sapiens) (UniProt P16234); experiment: Inhibition of PDGFRalpha at 10 uM by ELISA based method; summary of the method: as §3
# [27] = target: Glycogen synthase kinase-3 alpha (Homo sapiens) (UniProt P49840); experiment: Inhibition of GSK3alpha at 10 uM; summary of the method: as §4
# [28] = target: Proto-oncogene tyrosine-protein kinase receptor Ret (Homo sapiens) (UniProt P07949); experiment: Inhibition of RET at 10 uM by ELISA based method; summary of the method: as §3
# [29] = target: T1, Ribosomal protein S6 kinase alpha-3; experiment: Inhibition of RSK2 at 10 uM; summary of the method: as §1
structure (smiles),measurement,setting,value
O=C1NC(=O)C(=NNc2ccc(O)cc2)C(=O)N1,IC50,[1],1.58 µM
same,IC50,HCT-116 [2],> 100 µM
same,inhibition at 100 µM,MDA-MB-231 [3],97.9%
same,inhibition at 100 µM,MCF7 [4],85.8%
same,IC50,MCF7 [5],15.6 µM
same,inhibition at 100 µM,HCT-116 [6],49.1%
same,IC50,MDA-MB-231 [7],9.69 µM
Clc1ccc2c(c1)SNC(c1ccccc1)=N2,IC50,[1],2.88 µM
same,inhibition at 100 µM,MDA-MB-231 [3],0%
same,inhibition at 100 µM,MCF7 [4],3.6%
same,inhibition at 100 µM,HCT-116 [6],6.5%
Cc1c(N)ccc2nc(-c3ccc(N)cc3)[nH]c12,IC50,[1],0.32 µM
O=C1c2ccccc2C(=O)N1CNc1ccc(N2CCOCC2)cc1,IC50,[1],0.95 µM
same,inhibition at 100 µM,MDA-MB-231 [3],6.89%
same,inhibition at 100 µM,MCF7 [4],31.2%
same,inhibition at 100 µM,HCT-116 [6],13.2%
O=C(O)c1ccc(/N=N/c2ccc(O)c3ncccc23)cc1,IC50,[1],3.47 µM
same,inhibition at 100 µM,MDA-MB-231 [3],22.2%
same,inhibition at 100 µM,MCF7 [4],36.7%
same,inhibition at 100 µM,HCT-116 [6],28.4%
Cc1c(N)ccc2[nH]c(-c3ccc(N)cc3)nc12,inhibition,[8],11.5%
same,inhibition,[9],-1.4%
same,inhibition,[10],6.2%
same,inhibition,[11],21.9%
same,inhibition,[12],2.7%
same,inhibition,[13],62.8%
same,Activity,MDA-MB-231 [14],Active
same,inhibition,[15],12.5%
same,inhibition,[16],15.5%
same,inhibition,[17],8.2%
same,inhibition,[18],86.8%
same,IC50,HCT-116 [2],30.2 µM
same,inhibition at 100 µM,MDA-MB-231 [3],89.2%
same,inhibition,[19],7.4%
same,inhibition,[20],44.9%
same,inhibition,[21],-2.5%
same,inhibition at 100 µM,MCF7 [4],98.3%
same,inhibition,[22],-4.4%
same,inhibition,[23],3.1%
same,inhibition,[24],-0.4%
same,IC50,MCF7 [5],25.5 µM
same,inhibition at 100 µM,HCT-116 [6],89.6%
same,IC50,MDA-MB-231 [7],16.1 µM
same,inhibition,[25],24%
same,inhibition,[26],1.4%
same,inhibition,[27],3.5%
same,inhibition,[28],0.6%
same,inhibition,[29],95.5%
Nc1nc2nc(O)nc(O)c2s1,IC50,[1],9.99 µM
O=C(Nc1ccccc1O)c1cnns1,IC50,[1],3.03 µM
same,IC50,HCT-116 [2],> 100 µM
same,inhibition at 100 µM,MDA-MB-231 [3],46.5%
same,inhibition at 100 µM,MCF7 [4],32.7%
same,inhibition at 100 µM,HCT-116 [6],43.2%
same,IC50,MDA-MB-231 [7],> 100 µM
Cc1cc(N)cc2[nH]c(-c3ccccc3)nc12,IC50,[1],1.06 µM
same,inhibition at 100 µM,MDA-MB-231 [3],45.8%
same,inhibition at 100 µM,MCF7 [4],21.3%
same,inhibition at 100 µM,HCT-116 [6],32.6%
